Shown are actives, neighbours in structure and some others; about 7.1% of the full set was active somewhere.
Lung fibro prol = blocks proliferation of human lung fibroblasts; AID 719; actives 1.1% (n = 85,000); LL 47 human lung fibroblast viability, ATP luminescence; stronger effect = lower value; viability, % at 10 µM;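 active = viability at or below 50% in the single dose screen; inactive = viability above 50%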;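 note: compound exposure lasted 72 h before the ATP readout; 100% = median luminescence of untreated cell-only wells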
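Material: human LL 47 lung fibroblast cells; quantity: 1,150 cells/well; medium: IMEM plus 15% FBS; doses: 0.1% DMSO in all compound wells; timing: overnight attachment after seeding, then 72 h compound exposure at 37 °C; detection: CellTiter-Glo luminescence; measure: % viability of median cell-only signal; controls: cell-only wells, no compound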
HUVEC inhibit = blocks proliferation of human endothelial cells; actives 1.1% (n = 86,000); viability, % at 10 µM (by protocol); HUVEC proliferation, CellTiter-Glo luminescence, 72 h; stronger effect = lower value;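 active = viability at or below 30%; inactive = viability above 30%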;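 note: 100% = median luminescence of DMSO-only cell control wells on each plate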
PTEN del growth = growth suppressors of cells with PTEN tumor suppressor deletion. HCT116 PTEN-null viability, CellTiter-Glo, 60 h; stronger effect = lower value. viability, % at 10 µM. actives 1.2% (n = 140,000). AID 827;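 active = viability at or below a set limit, 4 SD under the median of all tested compounds, cut at about 3.7% in these data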;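 note: PTEN knockout HCT116 line with beta catenin targeted HCT116 as companion control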
Cav3 T inh = inhibitors of human Cav3.2 T-type calcium channel; B-score at 10 µM; Cav3.2-expressing cells, Fluo-4 calcium fluorescence FDSS; stronger effect = lower value; O95180; actives 4% (n = 100,000);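 active = single-dose well whose peak fluorescence ratio is a statistical outlier from its plate by either plate-standardised score or position-corrected B-score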
bCat KO growth = beta-catenin-lacking colon tumor cell growth suppression. AID 818. viability, % at 10 µM. actives 1.5% (n = 140,000). HCT116 beta-catenin knockout viability, CellTiter-Glo, 60 h; stronger effect = lower value;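 active = viability at or under a set limit, the compound median less 4 SD, cut at about 6% in these data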;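 note: 0% = Hyamine 1622 control at 20 µM and 100% = untreated cell control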
H69AR growth 86K = blocks growth of human H69AR lung tumor cells; H69AR lung tumor viability, ATP luminescence, 72 h; stronger effect = lower value; viability, % at 10 µM; actives 6% (n = 85,000);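 active = viability at or below 40%; inactive = viability above 40%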;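 note: multidrug resistant small cell line overexpressing MRP-1 efflux transporter; 100% = mean luminescence of untreated control wells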
Numbers without * were called inactive; / = no result shown.

SMILES	Lung fibro prol	HUVEC inhibit	PTEN del growth	Cav3 T inh	bCat KO growth	H69AR growth 86K
CC(C)(C)c1ccc(/C=C/C(=O)c2ccc(NC3=NCCCS3)cc2)cc1	/	/	0.9*	/	1.1*	/
CC(=O)Nc1c(C(=O)NCc2ccccc2)nnn1Cc1ccccc1	98	108	104	-0.6	101	93
COC(=O)c1ccc(N2CCN(CC(=O)c3ccc(-c4ccccc4)cc3)CC2)c([N+](=O)[O-])c1	/	/	89	/	76	/
CCOC(=O)c1cccc(NC2c3ccccc3C(=O)N2Cc2ccco2)c1 (centres undefined)	103	94	84	-6.6*	70	88
O=C(CN1c2cccc3cccc(c23)S1(=O)=O)NCc1ccc2c(c1)OCO2	102	96	87	0.055	86	101
Cc1cc(Nc2cccc([N+](=O)[O-])c2)n2c(nc3ccccc32)c1C#N	/	/	4	/	3.4*	/
CC(C)(C)CC(C)(C)NCC(O)COc1ccc2c(c1)CCC2 (centres undefined)	/	/	/	-8.3*	/	/
CCOc1ccc2nc(NCCNC(=O)Nc3ccccc3)c(C#N)cc2c1	102	73	88	-0.89	95	28*
CC12CCC(c3n[nH]c(=S)nc31)C2(C)C (centres undefined)	/	/	92	/	98	/
O=C(Nc1ccc2nc3n(c(=O)c2c1)CCCC3)c1cccc([N+](=O)[O-])c1	/	/	95	/	83	/
COc1ccccc1N1CCN(Cc2nc(N)nc(Nc3ccc(C)c(Cl)c3)n2)CC1	/	/	18	-5.7*	16	/
CC(C)N1CC=C2C(C#N)=C(N)C(C#N)(C#N)[C@H](c3ccoc3)[C@H]2C1	/	/	89	-4.6*	88	/
CCOc1ccccc1NC(=O)COC(=O)c1cc(C(=O)OC)cc([N+](=O)[O-])c1	/	/	95	/	111	/
CCOC(=O)c1ccc(Nc2ncnc3ccc(C)cc23)cc1	115	61	89	-0.069	90	84
COc1ccc(-n2nnnc2-c2ccccc2)cc1	60	58	16	-0.099	14	20*
C=CCn1c(SCC(=O)Nc2ccc(C(=O)OC(C)C)cc2)nnc1-c1cccs1	30*	39	74	-0.73	96	25*
COc1ccc(C)cc1S(=O)(=O)N1CCC(C(=O)N2CCN(C)CC2)CC1	/	/	92	/	92	/
O=C1N[C@@H](Cc2cn(S(=O)(=O)c3ccc(F)cc3)c3ccccc23)C(=O)N[C@H]1Cc1ccccc1	/	/	/	0.015	/	/
CCCCn1c(N)c(N(CC)C(=O)CCc2ccccc2)c(=O)[nH]c1=O	/	/	98	/	84	/
Cc1ccc2c(CC(=O)Nc3ccc(N4CCN(C)CC4)cc3C)coc2c1	69	15*	44	0.76	46	22*
CCOC(=O)C(C)(C)C(=O)C(C)(C)C(O)c1ccccn1 (centres undefined)	94	102	99	0.85	96	97
CC(=O)N1c2c(cc(Br)cc2S(=O)(=O)NCc2cccnc2)CC1C (centres undefined)	101	93	83	/	94	92
COc1ccc(C(c2sc3ncnn3c2O)N2CC(C)OC(C)C2)cc1OC (centres undefined)	88	29*	99	-1.4	96	97
CC(=O)Nc1ccc(NC(=O)c2ccccc2CC[N+](=O)[O-])cc1	/	/	94	0.54	95	/
COc1ccccc1Nc1nc(N)nc(CN2CCN(Cc3ccccc3)CC2)n1	99	99	98	-0.038	92	52
SMILES	Lung fibro prol	HUVEC inhibit	PTEN del growth	Cav3 T inh	bCat KO growth	H69AR growth 86K
O=C(C1CCN(Cc2ccc(F)cc2)CC1)N(CCc1ccccc1)Cc1ccccc1	/	/	72	/	67	/
O=C(Cc1cccs1)N(Cc1cccs1)C1(C(=O)NC2CCCCC2)CCCCC1	86	101	51	-5.5*	54	65
Cc1ccc(-n2nnnc2/C=C\Nc2cc(C)on2)cc1	/	/	73	/	69	/
Cc1ccc2c(CC(=O)NCc3ccc4c(c3)OCO4)coc2c1	102	102	91	-4.6*	95	94
CC(C)n1cc(/C=C2\NC(=O)N(c3cccc(Cl)c3)C2=O)c2ccccc21	89	65	26	1.1	30	15*
Cc1onc(-c2c(Cl)cccc2Cl)c1C(=O)N1CCCc2ccccc21	77	68	23	-2.8	27	12*
CC(C)(C=O)C1=CC(=O)c2ccccc2C1=O	/	/	1.7*	/	1.3*	/
Cc1ccc(CSCCNC(=O)CSc2ccccc2)cc1	/	/	96	/	97	/
COc1ccc(/C=C/C(=O)c2ccc(O)cc2)cc1COc1ccc(F)cc1	/	/	11	0.55	16	/
CCOc1ccccc1C1CC(=O)Nc2cc3c(cc21)OCCO3 (centres undefined)	61	51	16	-2.2	17	30*
CSc1nccc(-c2nn(-c3ccc(C)cc3)ccc2=O)n1	58	48	23	-1.5	19	24*
Cn1nc(C(F)(F)F)c(/C=N/OC(=O)c2ccccc2Cl)c1SCc1ccc(Cl)cc1	/	/	68	-5*	64	/
O=C(CNC(=O)c1ccc(N2C(=O)c3ccccc3C2=O)cc1)OCC(=O)c1ccc(Cl)cc1	/	/	103	/	99	/
O=C(Nc1ccc2nn(-c3ccccc3)nc2c1)c1ccc(Br)o1	74	57	93	/	74	30*
Cc1ccc(NC(=O)CN2C(=O)N/C(=C/c3ccc(N4CCOCC4)cc3)C2=O)cc1	/	/	104	/	88	/
O=C(Nc1nnc(-c2cccs2)o1)c1cccc(Oc2ccccc2)c1	88	61	10	-8.3*	19	39*
Cc1cc2nc(/N=C(\N)NC(=O)N3c4ccccc4Sc4ccccc43)nc(C)c2cc1C	/	/	79	/	86	/
Cc1ccc(-n2nc3ccc(NC(=O)c4ccc5c(c4)OCO5)cc3n2)cc1	110	93	97	1.7	93	45
Nc1c(C(=O)C2CC2)sc2nc(-c3ccccc3)cc(C(F)(F)F)c12	105	71	77	-6.2*	82	66
COc1ccc2nc(C3CCCCC3)c3c(c2c1)CCC3	/	/	/	0.48	/	/
CCc1ccc2[nH]c3nc(SCc4nnc(-c5ccc(C)cc5)o4)nnc3c2c1	44*	36	46	0.3	55	9.4*
CCOc1ccc(C2c3cc(OC)c(OC)cc3CC(=O)N2c2ccc(OC)cc2)cc1 (centres undefined)	/	/	20	-3.1	20	/
O=[N+]([O-])c1cccc(/C=C/c2nc(C=Nc3ccc4ccccc4c3)c(O)o2)c1	/	/	2.7*	/	18	/
CC1(C)CC(=O)C=C(NC2=CC3OC(c4ccccc4)OCC3OC2=O)C1 (centres undefined)	/	/	103	/	95	/

Source: PubChem BioAssay (several laboratories)
